# Data taken from publication PMC3171567 (Steroids, 2011).
# Substitutions are numbered along the chain they refer to. Where two headings read alike, the source gives them in different places.
# Legend:
# [1] = test system: prostate, seminal vesicles, and the testes; assay: Urogenital tissue weights in LAPC-4 xenograft mice; type: in vivo, male SCID mice; conditions: 31 days, 0.15 mmol/kg; 3 and 5 s.c. b.i.d., 4 and 5-acetate p.o.
# Method in brief: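 Male SCID mice, 4–6 weeks old, housed pathogen-free with food and water ad libitum. LAPC-4 cells were scraped into DPBS, pelleted and resuspended in Matrigel (10 mg/ml) at 2.0 × 10^7 cells/mL before inoculation. Vehicle was 0.3% HPC; test compounds were given at 0.15 mmol/kg. After 31 days of treatment, prostate, seminal vesicles and testes were excised and weighed and compared with vehicle controls.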
# LAPC-4 xenografts = assay: LAPC-4 prostate cancer xenograft anti-tumor efficacy; type: in vivo, male SCID mice; conditions: for efficacy of oral dosing (in words): 0.15 mmol/kg o.d. p.o. up to day 24; for effect on LAPC-4 tumor growth (in words): third study, 0.15 mmol/kg s.c. once daily
# [2] = test system: AR protein in LAPC-4 tumors; assay: AR protein levels in excised LAPC-4 tumors, western blot; type: in vivo, male SCID mice
# human CYP17 [3] = molecular target: T1, human CYP17 (Homo sapiens, UniProt P05093); conditions: read-out: CYP17 IC50; value for 5; cited from earlier work
# T1 sequence (P05093 whole entry): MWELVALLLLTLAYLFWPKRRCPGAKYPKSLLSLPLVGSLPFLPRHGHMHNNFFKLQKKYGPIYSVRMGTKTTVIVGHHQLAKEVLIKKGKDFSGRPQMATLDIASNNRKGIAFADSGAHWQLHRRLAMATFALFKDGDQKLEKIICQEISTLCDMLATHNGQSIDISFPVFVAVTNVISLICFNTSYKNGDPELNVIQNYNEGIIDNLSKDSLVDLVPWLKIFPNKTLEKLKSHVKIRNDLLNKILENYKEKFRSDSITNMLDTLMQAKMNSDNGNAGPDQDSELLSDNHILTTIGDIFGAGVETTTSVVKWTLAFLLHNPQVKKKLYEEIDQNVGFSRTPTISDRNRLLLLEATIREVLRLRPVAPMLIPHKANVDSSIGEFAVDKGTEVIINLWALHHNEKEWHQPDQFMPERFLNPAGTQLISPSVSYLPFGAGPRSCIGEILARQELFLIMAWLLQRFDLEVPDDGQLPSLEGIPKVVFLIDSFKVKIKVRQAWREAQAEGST
# LNCaP cells = assay: Cell proliferation / viability XTT assay, LNCaP; type: cell-based; conditions: Homo sapiens; for GI50: read-out: Cell growth inhibition GI50 LNCaP; for IC50: read-out: IC50 in DHT stimulated LNCaP cells; for inhibition at 10 µM: read-out: inhibition of LNCaP proliferation
# LAPC-4 cells = assay: Cell proliferation / viability XTT assay, LAPC-4; type: cell-based; conditions: Homo sapiens; for GI50: LAPC4, read-out: Cell growth inhibition GI50 LAPC-4; for IC50: LAPC4, read-out: IC50 in DHT stimulated LAPC4 proliferation
# Method in brief: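 Cells moved to steroid-free medium (phenol red-free RPMI, 5% dextran-coated charcoal-treated serum, 1% penicillin/streptomycin) 3 days before plating at 1.5 × 10^4 cells/well. After 24 h attachment, they were given steroid-free medium with ethanol vehicle, androgens and/or test compound, changed every three days. Viability was read by XTT absorbance on day 7. Each result is the average of at least three wells.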
# [4] = molecular target: T2, wild-type AR (in LAPC-4 cells) (Homo sapiens, UniProt P10275); type: binding
# T2 sequence (P10275 1-920): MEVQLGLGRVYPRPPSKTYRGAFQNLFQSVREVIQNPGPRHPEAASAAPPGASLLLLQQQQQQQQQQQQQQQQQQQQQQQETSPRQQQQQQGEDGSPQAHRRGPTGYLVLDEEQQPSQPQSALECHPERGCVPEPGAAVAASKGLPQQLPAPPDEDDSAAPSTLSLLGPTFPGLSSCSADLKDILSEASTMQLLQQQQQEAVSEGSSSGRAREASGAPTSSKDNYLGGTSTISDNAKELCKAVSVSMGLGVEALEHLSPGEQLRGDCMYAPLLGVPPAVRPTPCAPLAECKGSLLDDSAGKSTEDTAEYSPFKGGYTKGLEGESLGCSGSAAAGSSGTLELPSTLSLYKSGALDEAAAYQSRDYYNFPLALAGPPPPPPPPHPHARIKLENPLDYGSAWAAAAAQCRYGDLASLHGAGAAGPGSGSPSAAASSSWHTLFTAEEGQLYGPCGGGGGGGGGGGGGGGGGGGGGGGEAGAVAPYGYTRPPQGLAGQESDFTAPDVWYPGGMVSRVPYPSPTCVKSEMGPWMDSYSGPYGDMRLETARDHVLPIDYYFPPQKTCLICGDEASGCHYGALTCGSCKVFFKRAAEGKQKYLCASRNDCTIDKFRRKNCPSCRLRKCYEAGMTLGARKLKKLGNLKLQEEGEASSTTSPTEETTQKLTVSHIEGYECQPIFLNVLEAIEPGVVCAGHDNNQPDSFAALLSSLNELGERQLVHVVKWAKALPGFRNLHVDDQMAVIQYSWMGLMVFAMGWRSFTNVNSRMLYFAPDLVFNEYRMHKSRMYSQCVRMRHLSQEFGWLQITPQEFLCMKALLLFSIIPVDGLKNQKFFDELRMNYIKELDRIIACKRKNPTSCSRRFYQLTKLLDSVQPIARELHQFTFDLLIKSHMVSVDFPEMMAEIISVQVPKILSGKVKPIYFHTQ
# [5] = Toxicity monitoring in LAPC-4 xenograft mice; type: in vivo, male SCID mice; conditions: third study; for deaths of mice: 10 mice per group
# [6] = molecular target: T3, mutant T877A AR (in LNCaP cells) (Homo sapiens, UniProt P10275, T878A); type: binding
# T3 sequence (P10275 1-920 T878A): T2 sequence (P10275 1-920) with T878A
# human CYP17 [7] = molecular target: T1, human CYP17; assay: Acetic acid releasing assay for CYP17 activity in 293T-CYP17 cells; type: cell-based; conditions: read-out: CYP17 IC50, each in duplicate
# [8] = test system: androgen-induced AR transcription; assay: Transcriptional activation luciferase assay; type: cell-based, human; conditions: LNCaP, ARR-2 reporter, with or without DHT
# Method in brief: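 LNCaP cells were kept steroid-free for 3 days, plated at 1 × 10^5 cells/well, then co-transfected with ARR2-Luc and Renilla pRL-null using Lipofectamine 2000. After 24 h at 37 °C, cells in serum-free phenol red-free RPMI were treated in triplicate with DHT, ethanol vehicle and/or test compound for 18 h. A dual luciferase read-out gave fold induction over control, normalized to Renilla.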
# [9] = test system: androgen receptor expression in LNCaP cells; assay: AR down-regulation in LNCaP cells, western blot densitometry; type: cell-based, human; conditions: for AR down-regulation (in words): highest concentration (15 μM) tested
# [10] = first study, 0.15 mmol/kg s.c. b.i.d.
structure (smiles),measurement,setting,value
"C[C@]12CC[C@H](O)CC1=CC[C@@H]1[C@@H]2CC[C@]2(C)C(c3cccnc3)=CC[C@@H]12 [Compound 3, 3β-Hydroxy-17-(3-pyridyl)androsta-5,16-dien]",prostate size/weight (in words),[1],failed to significantly reduce the size of any of the organs
same,seminal vesicles size/weight (in words),[1],failed to significantly reduce the size of any of the organs
same,testes size/weight (in words),[1],failed to significantly reduce the size of any of the organs
same,efficacy of oral dosing (in words),LAPC-4 xenografts; first study,neither compound demonstrated any significant efficacy
same,effect on AR levels in tumors (in words),[2]; [10],no significant effect on AR levels
"CC(=O)O[C@H]1CC[C@@]2(C)C(=CC[C@@H]3[C@@H]2CC[C@]2(C)C(c4cccnc4)=CC[C@@H]32)C1 [Compound 4, 3β-Acetoxy-17-(3-pyridyl)androsta-5,16-dien, reference compound]",seminal vesicles size/weight (in words),[1],significantly reduced the size of the seminal vesicles
same,efficacy of oral dosing (in words),LAPC-4 xenografts; first study,neither compound demonstrated any significant efficacy
"C[C@]12CC[C@H](O)CC1=CC[C@@H]1[C@@H]2CC[C@]2(C)C(n3cnc4ccccc43)=CC[C@@H]12 [Compound 5, 3β-Hydroxy-17-(1H-benzimidazol-1-yl)androsta-5,16-dien]",prostate size/weight (in words),[1],"reduced the size of the prostate, although the reduction was not quite significant"
same,seminal vesicles size/weight (in words),[1],significantly reduced the size of the seminal vesicles and testes
same,testes size/weight (in words),[1],significantly reduced the size of the seminal vesicles and testes
same,IC50,human CYP17 [3],0.047 µM
same,inhibition of growth of LAPC-4 tumors (in words),LAPC-4 xenografts; [10],most effective therapy in inhibiting the growth of LAPC-4 tumors
same,average tumor volume on day 31 (in words),"LAPC-4 xenografts; first study, 0.15 mmol/kg s.c. b.i.d., vs control p = 0.0001, 4 p = 0.005, 3 p = 0.053, 5-acetate p = 0.006",smaller average tumor volume on day 31
same,final tumor weights (in words),"LAPC-4 xenografts; first study, 31 days of treatment, vs control, 3, and castration, p < 0.05",significantly reduced
same,oral activity (in words),LAPC-4 xenografts; preclinical studies,not orally active
same,effect on LAPC-4 tumor growth (in words),LAPC-4 xenografts,did not have a significant effect on tumor growth
same,GI50,LNCaP cells,6 µM
same,GI50,LAPC-4 cells,3.2 µM
"C[C@]12CCC(F)CC1=CC[C@@H]1[C@@H]2CC[C@]2(C)C(n3cnc4ccccc43)=CC[C@@H]12 (some centres unmarked) [Compound 6, 3ξ-Fluoro-17-(1H-benzimidazol-1-yl)androsta-5,16-dien]",EC50,[4],0.934 µM
same,reduction of wild-type AR binding compared to 5,[4]; ratio of EC50 to that of 5,2.3 fold
same,changes in mouse weights (in words),[5],no changes in mouse weights were observed
same,deaths of mice,[5]; 0.15 mmol/kg s.c. once daily,five mice
same,deaths of mice,[5]; 0.15 mmol/kg s.c. twice daily,two mice
same,signs of toxicity at internal examination (in words),[5]; necropsy,no overt signs toxicity were seen
same,EC50,[6],1.6 µM
same,binding to the mutant AR compared to 5 (in words),[6],not significantly different from binding of 5
same,efficacy versus LAPC-4 xenografts relative to 5,LAPC-4 xenografts; on equimolar basis,~ 2 fold
same,effect on LAPC-4 tumor growth (in words),LAPC-4 xenografts,as effective in inhibiting LAPC-4 tumor growth as twice daily administration of 5
same,IC50,human CYP17 [7],0.15 µM
same,AR agonist/antagonist character in transcriptional activation studies,[8],pure AR antagonists
same,GI50,LNCaP cells,8 µM
same,IC50,LNCaP cells,8 µM
same,inhibition at 10 µM,LNCaP cells,85%
same,effect on AR protein levels in tumors (in words),"[2]; third study, 0.15 mmol/kg s.c., twice daily administration",only a minor and statistically insignificant effect on AR protein levels
same,GI50,LAPC-4 cells,16 µM
same,IC50,LAPC-4 cells,7 µM
same,AR down-regulation,"[9]; 15 μM, 24 hours",50%
"C[C@]12CC[C@@H](N=[N+]=[N-])CC1=CC[C@@H]1[C@@H]2CC[C@]2(C)C(n3cnc4ccccc43)=CC[C@@H]12 [Compound 8, 3α-Azido-17-(1H-benzimidazol-1-yl)androsta-5,16-dien]",EC50,[4],2.46 µM
same,binding affinity to the wild-type AR compared to 5 (in words),[4],greatly reduced
same,EC50,[6],4.34 µM
same,binding to the mutant AR compared to 5 (in words),[6],greatly reduced
same,IC50,human CYP17 [7],0.12 µM
same,AR agonist/antagonist character in transcriptional activation studies,[8],pure AR antagonists
same,GI50,LNCaP cells,7 µM
same,IC50,LNCaP cells,16 µM
same,inhibition at 10 µM,LNCaP cells,60%
same,GI50,LAPC-4 cells,19 µM
same,IC50,LAPC-4 cells,19 µM
same,AR down-regulation (in words),[9],did not cause down-regulation of AR expression
"C[C@]12CC[C@H](OS(N)(=O)=O)CC1=CC[C@@H]1[C@@H]2CC[C@]2(C)C(n3cnc4ccccc43)=CC[C@@H]12 [Compound 9, 3β-O-Sulfamoyl-17-(1H-benzimidazol-1-yl)androsta-5,16-dien]","effect on LAPC-4 tumor growth, oral (in words)",LAPC-4 xenografts; administered orally as described for 5,did not show any significant effect on LAPC-4 tumor growth
"C[C@]12CC[C@H](O)CC1=CC[C@@H]1[C@@H]2CC[C@]2(C)C(n3cnc4ccccc43)CC[C@@H]12 (stereo partly drawn) [Compound 10, 3β-Hydroxy-17-(1H-benzimidazol-1-yl)androsta-5-ene]",AR down-regulation (in words),[9],did not cause down-regulation of AR expression
"C[C@]12CC[C@H](O)C[C@@H]1CC[C@@H]1[C@@H]2CC[C@]2(C)C(n3cnc4ccccc43)=CC[C@@H]12 [Compound 15, 3β-Hydroxy-17-(1H-benzimidazol-1-yl)-5α-androsta-16-ene]",GI50,LNCaP cells,17.6 µM
same,AR down-regulation (in words),[9],did not cause down-regulation of AR expression
